Experimental findings from ChEMBL document CHEMBL1147907, “Structure-based discovery of new small molecule inhibitors of low molecular weight protein tyrosine phosphatase” (Eur J Med Chem, 2007) are described below.

Activity calls are given as the source filed them. No cut-off for these calls is given here.

Assay [1] has as its target T1, Low molecular weight phosphotyrosine protein phosphatase (Bos taurus, UniProt P11064).
T1 sequence (P11064 whole entry): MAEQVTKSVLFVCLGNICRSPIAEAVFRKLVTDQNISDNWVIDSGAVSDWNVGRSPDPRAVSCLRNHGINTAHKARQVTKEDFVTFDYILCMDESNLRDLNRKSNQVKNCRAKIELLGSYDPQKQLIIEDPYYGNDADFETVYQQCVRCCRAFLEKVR
Kind of assay: (§1) Inhibition of bovine low molecular weight PTP expressed in Escherichia coli […] cells. The gist of the method: (§2)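 Enzyme held at 10 nM; p-nitrophenyl phosphate substrate at five final concentrations (0.4, 0.8, 1.2, 1.6, 2.0 mM) against four to five inhibitor concentrations; inhibitors kept as 100 mM DMSO stocks. Run at 37 °C in 40 mM sodium acetate pH 5.0, 150 mM NaCl, 1 mM TCEP. p-Nitrophenolate release read at 405 nm; competitive Ki derived.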

Assay [2] addresses T2, Low molecular weight phosphotyrosine protein phosphatase (Bos taurus) (UniProt P11064).
T2 sequence (whole entry): T1 sequence (P11064 whole entry)
The assay is described as §1. The gist of the method:
as §2

In assay [1], `O=C(O)Cc1ccc2c(c1)[nH]c1ccc(Br)cc12` came in with a Ki of 60 µM.
`Cc1ccc2nc(-c3cccnc3)cc(C(=O)Nc3ccc(CC(=O)O)cc3)c2c1`: in assay [2], the outcome was inactive.
The molecule `CCn1c2ccc(CC(=O)O)cc2c2cc(CC(=O)O)ccc21` had a Ki in assay [1] of 170 µM.
Take `CS(=O)(=O)N1CCCC(C(=O)NCc2ccccc2Cl)C1` (centres undefined): the outcome in assay [2] was inactive.
Turning to `Cn1c(=O)oc2cc(S(=O)(=O)N3CCC(C(=O)O)CC3)ccc21`, the inhibition constant Ki in assay [1] is > 1000 µM.
For `O=C(O)c1ccc2c(c1)c1c3n2CCNC3CCC1` (centres undefined), in assay [2], the outcome was inactive.
Regarding `O=C(O)CCC(=O)N1CCc2cc(S(=O)(=O)NCc3cccs3)ccc21`, in assay [1], the Ki is > 1000 µM.
In assay [1], `CCn1c2c(c3cc(C(=O)O)ccc31)CCCC2=O` gave a Ki of 610 µM.
Take `O=[N+]([O-])c1ccc(C2=Nn3c(nnc3-c3ccccc3)SC2)cc1`: in assay [2], the outcome was inactive.
In assay [1], `O=C(O)c1ccc2c(c1)C1C=CCC1C(c1cccc(Br)c1)N2` (centres undefined) returned a Ki of 9 µM.
On to `O=C(O)c1ccc(-n2nc(C(F)(F)F)c3c2CCCC3)cc1`, for which, in assay [1], the Ki was > 1000 µM.
On to `COc1ccc(CN2CCN(S(C)(=O)=O)CC2)cc1OC`, for which the result in assay [2] was inactive.
Consider `O=C(O)C1CCC(CNCc2ccncc2)CC1` (centres undefined), for which, in assay [2], the outcome was inactive.
Consider `O=C(O)CCC(=O)N1N=C(c2ccccc2)CC1c1ccccc1F` (centres undefined), for which the Ki in assay [1] is > 1000 µM.
On to `CCCOc1ccc(N2C(=O)CC(N3CCC(C(=O)O)CC3)C2=O)cc1` (centres undefined), for which the outcome in assay [2] was inactive.
Regarding `O=C1N=C(Cc2cccn2-c2ccc(C(=O)O)cc2)C(=O)N1`, in assay [1], the Ki came to 11 µM.
Regarding `O=C(O)c1ccc(C2(c3ccc(C(=O)O)cc3)OC(=O)c3ccccc32)cc1`, in assay [2], the outcome was inactive.
The same measure, in the same setting: the entry for `O=C(O)CC(O)c1nc2ccccc2[nH]1` (centres undefined) is “inactive”.
In assay [1], `O=C(O)Cc1ccc(C2C(=O)C3SC=CC3NC2=S)cc1` (centres undefined) had a Ki of 880 µM.
Regarding `Cc1cc(C(=S)N2CCOCC2)c(C)n1-c1ccc(C(=O)O)cc1`, in assay [2], the result was inactive.
Consider `O=C(O)c1ccc2[nH]c3c(c2c1)CSCC3`, for which, in assay [1], the Ki amounted to 240 µM.
With `O=C(O)c1ccc2c(c1)C1C=CCC1C(c1ccccc1)N2` (centres undefined), in assay [1], the Ki was > 1000 µM.
In the case of `O=C(O)c1ccc2[nH]c3c(c2c1)CCCC3`, the Ki in assay [1] was > 1000 µM.
Still for that read-out and setting: as for `O=C(O)c1ccc(C2Nc3c(F)cc(F)cc3C3C=CCC32)cc1` (centres undefined), the figure is 910 µM.
On to `O=C(O)C1CCN(S(=O)(=O)c2cccc3nsnc23)CC1`, for which the result in assay [2] was inactive.
Take `O=C(O)c1ccc2c(c1)C1C=CCC1C(C(=O)O)N2` (centres undefined): the result in assay [2] was inactive.
Still for that read-out and setting: as for `O=C(O)C1CSC(c2cc(Br)ccc2O)N1` (centres undefined), the entry is “inactive”; as for `CS(=O)(=O)N1CCN(C2=C(Cl)C(=O)c3ccccc3C2=O)CC1`, “inactive”.
For `Cc1cc[n+](CCCS(=O)(=O)O)c2ccccc12`, the result in assay [2] was inactive.
As for `O=C(O)COc1ccc2c(c1)C(=O)CC1(CCCCC1)O2`, the outcome in assay [2] was inactive.
Consider `Cc1ccc(N2C(=O)CC(N3CCC(C(=O)O)CC3)C2=O)cc1` (centres undefined), for which, in assay [2], the result was inactive.
Regarding `O=C(O)c1ccc2c(c1)C1C=CCC1C(c1cccnc1)N2` (centres undefined), in assay [1], the Ki is > 1000 µM.
Consider `O=C(O)c1ccc2c(c1)C1C=CCC1C(c1ccccc1C(F)(F)F)N2` (centres undefined), for which, in assay [1], the inhibition constant (Ki) turned out to be 50 µM.
Turning to `O=C(O)C1CC(=O)N(C2CCCCCC2)C1` (centres undefined), in assay [2], the outcome was inactive.

Broadly, the Ki is the dissociation constant of the complex between target and ligand, obtained from inhibition or displacement.
